High-throughput results (PubChem)
Compounds with a hit are over-represented: about 3.9% of the library has one in this group of screens.
CRFR2-BP ag – agonists of CRF-BP/CRF-R2 complex, primary screen, cell-based, HEK293, calcium dye fluorescence, uHTS. CRF-binding protein / CRF receptor 2 complex (human). calcium dye fluorescence (FLIPR); percent of saturating CRF peptide response. activation, % at 13.2 µM. hit rate 0.46% among 350,000;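 active = activation of at least 50%, plus an integration ratio under a set limit after plate pattern correction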;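 also: plate controls were neutral control wells without compound for no effect and CRF at EC100 for full effect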
CRFBP-R2 block – antagonists of CRF-BP/CRF-R2 complex, primary screen, cell-based, HEK293, calcium dye fluorescence, uHTS; CRF-induced calcium fluorescence; inhibition, % at 11.8 µM; hit rate 0.59% among 350,000; AID 588475, 2011;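 active = inhibition of the ligand-induced calcium signal above about 50% at the single tested concentration, limit read from the data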
TAAR1 antag – human TAAR1 antagonists, primary screen, Fluo-8 calcium fluorescence, CHO RD-HGA16 cells | AID 624466, 2012 | hit rate 1.5% among 360,000 | Trace amine-associated receptor 1 (Homo sapiens), Q96RJ0 | inhibition, % at 3 µM | antagonist;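 active = inhibition above a per-plate cutoff, the mean inhibition of test compounds on that plate plus 3 SD, cut at about 49% in these data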;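 also: 0% = DMSO plus EC80 beta-PEA response and 100% = DMSO alone without agonist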
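Test system – hTAAR1-expressing CHO RD-HGA16 cells, Gα16-coupled · Also added – β-PEA at EC80 concentration, post-compound challenge · Compound – 3 µM, single point · Incubation – dye loading 75 min at 37 °C, then 30 min room temperature · Measured by – Fluo-8 intracellular calcium dye fluorescence, real-time kinetic reads · Benchmarks – vehicle and agonist controls · Replicates – singlicate, one well per test compound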
TAAR1 agonist – human TAAR1 agonists, primary screen, Fluo-8 calcium fluorescence, CHO RD-HGA16 cells; vehicle wells 0%, saturating PEA agonist 100%; activation, % at 3 µM; hit rate 0.99% among 360,000;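 active = activation above the mean activation of all test compounds in the run plus 3 SD, cut at about 38% in these data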
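Assay system: CHO-derived RD-HGA16 cells with stable Gα16 and human TAAR1; timing: 17-24 h seeding, 75 min 37 °C dye, 30 min RT; read-out: % activation from peak over basal fluorescence ratio, DMSO-to-PEA scaled; measured by: kinetic Fluo-8 calcium fluorescence; benchmarks: low control DMSO, high control PEA (EC100); doses: 3 µM single concentration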
ANO1 activ – TMEM16A chloride channel activators or potentiators, primary screen, cell-based, HTS | hit rate 0.3% among 340,000 | AID 623877, 2012 | HEK293 TMEM16A/YFP-H148Q/I152L, iodide quench fluorescence; active compounds read low | B-score at 10 µM;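 active = fluorescence-ratio B-score plate-corrected deviation score at least 3 library SD below zero, with starting fluorescence score within 5 deviations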;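 also: channel opened by trigger with iodide after compound preincubation; score built on the fluorescence ratio of max minus min over baseline; more negative score means more quench and so TMEM16A activation or potentiation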
TMEM16A inh – TMEM16A chloride channel inhibitors, primary screen, cell-based, HTS; hit rate 1.2% among 310,000; HEK293 TMEM16A/YFP iodide influx fluorescence, ionomycin; AID 588511, 2011; normalized B-score (activity score, 25-100; higher = stronger inhibition) at 10 µM; Anoctamin-1 (Mus musculus), Q8BHY3;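 active = ratio plate-corrected score three or more library SD toward inhibition, starting fluorescence score within five deviations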;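 also: score derived from kinetic fluorescence span divided by baseline fluorescence per well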
TMEM16A reconf – TMEM16A chloride channel inhibitors, confirmation, cell-based, re-confirmation; shares compounds with TMEM16A inh; HEK293 TMEM16A/YFP-H148Q, iodide quench fluorescence; ionomycin added to raise cell calcium; inhibition, % at 10 µM; hit rate 39% among 2,300; AID 652189, 2013;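 active = mean duplicate percent inhibition, scaled so buffer wells are 0 and the reference blocker 100, over three buffer SD above buffer mean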
TMEM16A Ca cntr – calcium mobilization in TMEM16A/YFP HEK293 cells, confirmation, counter-screen for TMEM16A inhibitor project | shares compounds with TMEM16A inh | Fluo4 calcium mobilization | calcium response (% of ionomycin), % at 10 µM | hit rate 2% among 2,300;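 active = duplicate-averaged calcium signal over 20% of the ionomycin maximum, relative to buffer baseline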;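 also: each well's signal is peak minus trough fluorescence divided by its pre-addition baseline; 0% = buffer wells and 100% = ionomycin wells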
Parental YFP cnt – iodide YFP quench changes in parental YFP-HEK293, counter-screen for TMEM16A inhibitor project, cell-based; shares compounds with TMEM16A inh; ionomycin; YFP ratio F(max-min)/F0 at 10 µM; 2,300 tested, under 10 active; AID 652233, 2013;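 active = yellow fluorescent protein signal ratio exceeding the buffer control mean by over 5 SD of those controls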;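 also: ratio is mean of duplicate wells from kinetic YFP trace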
ClC-1 rat inh – ClC-1 chloride channel inhibition, selectivity assay for TMEM16A inhibitor project, cell-based, voltage-dependent ClC-1 | ratio percent, % at 10 µM | 2,300 tested, under 10 active | AID 652236, 2013 | shares compounds with TMEM16A inh | CHO ClC-1-YFP, iodide influx fluorescence quench; iodide control reads 0, buffer control 100;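 active = duplicate-mean ratio percent above the mean of iodide-only control wells, which defines zero, plus 5 of their SD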;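 also: higher percent means stronger block of ClC-1 iodide influx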
Target sequence (P35524 whole entry, looked up): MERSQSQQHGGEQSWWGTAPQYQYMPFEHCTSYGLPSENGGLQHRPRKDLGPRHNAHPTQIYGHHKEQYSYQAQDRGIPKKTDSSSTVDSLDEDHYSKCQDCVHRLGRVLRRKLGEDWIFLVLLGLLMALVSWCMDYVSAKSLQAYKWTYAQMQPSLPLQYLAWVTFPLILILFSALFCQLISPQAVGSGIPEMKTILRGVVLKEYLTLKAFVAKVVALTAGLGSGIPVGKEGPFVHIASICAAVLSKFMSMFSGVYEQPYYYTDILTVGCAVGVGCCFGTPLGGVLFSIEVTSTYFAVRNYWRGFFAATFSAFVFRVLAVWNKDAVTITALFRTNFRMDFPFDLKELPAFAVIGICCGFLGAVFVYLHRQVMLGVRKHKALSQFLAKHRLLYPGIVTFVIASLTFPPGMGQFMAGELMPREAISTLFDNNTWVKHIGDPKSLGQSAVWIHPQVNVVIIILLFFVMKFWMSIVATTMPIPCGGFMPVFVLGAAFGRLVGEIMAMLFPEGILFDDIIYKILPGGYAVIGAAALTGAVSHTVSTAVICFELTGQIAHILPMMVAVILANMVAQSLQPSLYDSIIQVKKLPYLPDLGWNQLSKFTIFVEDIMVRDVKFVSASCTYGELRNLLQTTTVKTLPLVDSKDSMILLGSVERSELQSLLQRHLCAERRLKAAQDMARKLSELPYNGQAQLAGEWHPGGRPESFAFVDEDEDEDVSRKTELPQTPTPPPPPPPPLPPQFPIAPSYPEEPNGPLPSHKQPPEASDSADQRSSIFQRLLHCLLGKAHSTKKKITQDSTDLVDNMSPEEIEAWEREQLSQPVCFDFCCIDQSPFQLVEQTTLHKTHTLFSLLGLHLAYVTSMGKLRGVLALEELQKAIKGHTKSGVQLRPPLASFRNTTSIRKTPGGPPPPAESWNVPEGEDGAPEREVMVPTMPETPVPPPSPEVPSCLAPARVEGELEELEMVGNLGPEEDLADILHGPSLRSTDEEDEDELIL
* marks the source's active call; other numbers are inactive results; i = inactive; . = no result given.

SMILES	CRFR2-BP ag	CRFBP-R2 block	TAAR1 antag	TAAR1 agonist	ANO1 activ	TMEM16A inh	TMEM16A reconf	TMEM16A Ca cntr	Parental YFP cnt	ClC-1 rat inh
COc1cccc(/C=N/n2c(-c3cc(C)[nH]n3)n[nH]c2=S)c1O	-1	-2	4	0	i	i	.	.	.	.
COc1ccc(Cl)cc1NC(=O)CN(C)CC(=O)NC(C)c1ccccc1 (stereo not given)	1	-1	-3	2	i	i	.	.	.	.
CCOc1ccc(C(=O)N2CCC(C(=O)c3ccc4c(c3)OCCO4)CC2)cc1	-2	23	18	3	i	100*	i	i	-1.2	-12
O=C(CCC1CCCC1)c1c(O)c2ccccc2oc1=O	89*	66*	-29	15	i	100*	34%*	58%*	-0.94	-38
CCN(C(=O)COC(=O)c1ccccc1Nc1cccc(C)c1C)C1CCS(=O)(=O)C1 (stereo not given)	-1	-11	-3	12	i	100*	i	i	-0.92	-8
CCCn1c(CN(Cc2ccccc2)Cc2ccccc2)nc2c1c(=O)n(C)c(=O)n2C	0	7	.	.	i	100*	18%*	i	-0.87	-8
CC(=O)c1cc(C#N)c(Oc2ccccc2)nc1C	-6	25	-13	3	i	i	.	.	.	.
CCCCn1c(N)c(N(CC)C(=O)CCNC(=O)NC23CC4CC(CC(C4)C2)C3)c(=O)[nH]c1=O	0	-1	-12	-1	i	i	.	.	.	.
Cc1cccc(C)c1NC(=O)CN(C)C(=O)Cc1cccc(C(F)(F)F)c1	0	-5	-7	-3	i	i	.	.	.	.
CSc1ccc(S(=O)(=O)Nc2ccc(S(=O)(=O)Nc3ccc(C)cc3)cc2)cc1	1	-89	1	34	i	i	.	.	.	.
CC(C)(C)OC(=O)CNC(=O)c1[nH]cnc1C(=O)NC(c1ccccc1)c1ccccc1	0	-3	47	6	i	i	.	.	.	.
O=C(COC(=O)CCNS(=O)(=O)c1cccc(C(F)(F)F)c1)NC(=O)NC1CCCCC1	4	6	-7	6	i	25*	24%*	i	-1.3	-10
O=C1c2cc([N+](=O)[O-])ccc2-c2cc(Br)c(N=C(NO)C(F)(F)F)cc21	-2	14	-24	0	i	.	.	.	.	.
CCCOc1ccccc1C1CC(=O)Nc2cc3c(cc21)OCCO3 (stereo not given)	-1	-21	.	.	i	100*	26%*	i	-0.88	-17
CC(C)c1ccc(CNc2ccc([N+](=O)[O-])cn2)cc1	1	-15	48	8	i	i	.	.	.	.
COc1ccc(/C(C)=N/NC(=O)c2nnn(-c3nonc3N)c2-c2cccs2)cc1OC	0	-13	-13	2	i	i	.	.	.	.
CC1=CC(C)(C)N(S(=O)(=O)c2ccc(F)cc2)c2ccccc21	-1	23	-10	4	i	25*	i	i	-1	-18
